# Assay results published in ChEMBL document CHEMBL1145100, “Structure-activity relationship of imidazo[1,2-a]pyridines as ligands for detecting beta-amyloid plaques in the brain” (J Med Chem, 2003).
# Assays:
# [1] = system: Mus musculus; assay: Biodistribution of radioactivity in normal mice (ICR) kidney after 30 minutes of intravenous injection of [125I]-16(IMPY); format: ADME, organism-based; conditions: in vivo, 0.5 h
# In short: (§1)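 Male ICR mice, 2-3 months old, 20-30 g, under ether anesthesia, given 0.15 mL of 0.1% bovine serum albumin solution containing the [125I] tracer into the tail vein. Killed by cardiac excision at set times after injection. Organs removed and weighed, then gamma-counted. % dose per organ computed against diluted aliquots of the injected material.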
# [2] = system: Mus musculus; assay: Biodistribution of radioactivity in normal mice (ICR) kidney after 6 hours of intravenous injection of [125I]-16(IMPY); format: ADME, organism-based; conditions: in vivo; in short: as §1
# [3] = system: Mus musculus; assay: Biodistribution of radioactivity in normal mice (ICR) liver after 1 hour of intravenous injection of [125I]-16(IMPY); format: ADME, organism-based; conditions: in vivo; in short: as §1
# [4] = system: Mus musculus; assay: Biodistribution of radioactivity in normal mice (ICR) liver after 2 hours of intravenous injection of [125I]-16(IMPY); format: ADME, organism-based; conditions: in vivo; in short: as §1
# [5] = system: Mus musculus; assay: Biodistribution of radioactivity in normal mice (ICR) liver after 2 minutes of intravenous injection of [125I]-16(IMPY); format: ADME, organism-based; conditions: in vivo; in short: as §1
# [6] = system: Mus musculus; assay: Biodistribution of radioactivity in normal mice (ICR) liver after 24 hours of intravenous injection of [125I]-16(IMPY); format: ADME, organism-based; conditions: in vivo; in short: as §1
# [7] = system: Mus musculus; assay: Biodistribution of radioactivity in normal mice (ICR) liver after 30 minutes of intravenous injection of [125I]-16(IMPY); format: ADME, organism-based; conditions: in vivo, 0.5 h; in short: as §1
# [8] = system: Mus musculus; assay: Biodistribution of radioactivity in normal mice (ICR) liver after 6 hours of intravenous injection of [125I]-16(IMPY); format: ADME, organism-based; conditions: in vivo; in short: as §1
# [9] = system: Mus musculus; assay: Biodistribution of radioactivity in normal mice (ICR) lung after 1 hour of intravenous injection of [125I]-16(IMPY); format: ADME, organism-based; conditions: in vivo; in short: as §1
# [10] = system: Mus musculus; assay: Biodistribution of radioactivity in normal mice (ICR) lung after 2 hours of intravenous injection of [125I]-16(IMPY); format: ADME, organism-based; conditions: in vivo; in short: as §1
# [11] = system: Mus musculus; assay: Biodistribution of radioactivity in normal mice (ICR) lung after 2 minutes of intravenous injection of [125I]-16(IMPY); format: ADME, organism-based; conditions: in vivo; in short: as §1
# [12] = system: Mus musculus; assay: Biodistribution of radioactivity in normal mice (ICR) lung after 24 hours of intravenous injection of [125I]-16(IMPY); format: ADME, organism-based; conditions: in vivo; in short: as §1
# [13] = system: Mus musculus; assay: Biodistribution of radioactivity in normal mice (ICR) lung after 30 minutes of intravenous injection of [125I]-16(IMPY); format: ADME, organism-based; conditions: in vivo, 0.5 h; in short: as §1
# [14] = system: Mus musculus; assay: Biodistribution of radioactivity in normal mice (ICR) lung after 6 hours of intravenous injection of [125I]-16(IMPY); format: ADME, organism-based; conditions: in vivo; in short: as §1
# [15] = system: Mus musculus; assay: Biodistribution of radioactivity in normal mice (ICR) muscle after 1 hr of intravenous injection of [125I]-16(IMPY); format: ADME, organism-based, Muscle tissue; conditions: in vivo; in short: as §1
# [16] = system: Mus musculus; assay: Biodistribution of radioactivity in normal mice (ICR) muscle after 2 hours of intravenous injection of [125I]-16(IMPY); format: ADME, organism-based, Muscle tissue; conditions: in vivo; in short: as §1
# [17] = system: Mus musculus; assay: Biodistribution of radioactivity in normal mice (ICR) muscle after 2 minutes of intravenous injection of [125I]-16(IMPY); format: ADME, organism-based, Muscle tissue; conditions: in vivo; in short: as §1
# [18] = system: Mus musculus; assay: Biodistribution of radioactivity in normal mice (ICR) muscle after 24 hours of intravenous injection of [125I]-16(IMPY); format: ADME, organism-based, Muscle tissue; conditions: in vivo; in short: as §1
# [19] = system: Mus musculus; assay: Biodistribution of radioactivity in normal mice (ICR) muscle after 30 minutes of intravenous injection of [125I]-16(IMPY); format: ADME, organism-based, Muscle tissue; conditions: in vivo, 0.5 h; in short: as §1
# [20] = system: Mus musculus; assay: Biodistribution of radioactivity in normal mice (ICR) muscle after 6 hours of intravenous injection of [125I]-16(IMPY); format: ADME, organism-based, Muscle tissue; conditions: in vivo; in short: as §1
# [21] = system: Mus musculus; assay: Biodistribution of radioactivity in normal mice (ICR) skin after 1 hour of intravenous injection of [125I]-16(IMPY); format: ADME, organism-based, Zone of skin; conditions: in vivo; in short: as §1
# [22] = system: Mus musculus; assay: Biodistribution of radioactivity in normal mice (ICR) skin after 2 hours of intravenous injection of [125I]-16(IMPY); format: ADME, organism-based, Zone of skin; conditions: in vivo; in short: as §1
# [23] = system: Mus musculus; assay: Biodistribution of radioactivity in normal mice (ICR) skin after 2 minutes of intravenous injection of [125I]-16(IMPY); format: ADME, organism-based, Zone of skin; conditions: in vivo; in short: as §1
# [24] = system: Mus musculus; assay: Biodistribution of radioactivity in normal mice (ICR) skin after 24 hours of intravenous injection of [125I]-16(IMPY); format: ADME, organism-based, Zone of skin; conditions: in vivo; in short: as §1
# [25] = system: Mus musculus; assay: Biodistribution of radioactivity in normal mice (ICR) skin after 30 minutes of intravenous injection of [125I]-16(IMPY); format: ADME, organism-based, Zone of skin; conditions: in vivo, 0.5 h; in short: as §1
# [26] = system: Mus musculus; assay: Biodistribution of radioactivity in normal mice (ICR) skin after 6 hours of intravenous injection of [125I]-16(IMPY); format: ADME, organism-based, Zone of skin; conditions: in vivo; in short: as §1
# [27] = system: Mus musculus; assay: Biodistribution of radioactivity in normal mice (ICR) spleen after 1 hour of intravenous injection of [125I]-16(IMPY); format: ADME, organism-based; conditions: in vivo; in short: as §1
structure (smiles),measurement,setting,value
CN(C)c1ccc(-c2cn3cc(I)ccc3n2)cc1,Dose/organ,[1],1.51%
same,Dose/organ,[2],0.25%
same,Dose/organ,[3],5.88%
same,Dose/organ,[4],2.9%
same,Dose/organ,[5],20.9%
same,Dose/organ,[6],0.61%
same,Dose/organ,[7],6.32%
same,Dose/organ,[8],1.54%
same,Dose/organ,[9],0.34%
same,Dose/organ,[10],0.2%
same,Dose/organ,[11],1.56%
same,Dose/organ,[12],0.05%
same,Dose/organ,[13],0.31%
same,Dose/organ,[14],0.12%
same,Dose/organ,[15],5.03%
same,Dose/organ,[16],2.96%
same,Dose/organ,[17],13.8%
same,Dose/organ,[18],0.27%
same,Dose/organ,[19],6.08%
same,Dose/organ,[20],1.46%
same,Dose/organ,[21],4.28%
same,Dose/organ,[22],3.14%
same,Dose/organ,[23],5.72%
same,Dose/organ,[24],0.22%
same,Dose/organ,[25],4.69%
same,Dose/organ,[26],2.19%
same,Dose/organ,[27],0.08%
